FAS TE block: FAS thioesterase domain inhibitors, primary screen, biochemical, fluorescence intensity, uHTS. recombinant FAS-TE, OMFH fluorogenic substrate, fluorescence endpoint. inhibition, % at 15 µM. 360,000 tested, 0.67% active. AID 602261, 2012;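 active = compounds whose normalised, plate-corrected inhibition of enzyme fluorescence in the single-dose primary screen is 50% or more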;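 note: 0% = DMSO with enzyme and 100% = substrate without enzyme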
NR3A LBD binder: binders of NR3A ligand-binding domain, primary screen, biophysical, differential scanning fluorimetry, uHTS; 340,000 tested, 2.5% active; Tm shift relative to glycine control, % at 25 µM; Glutamate receptor ionotropic, NMDA 3A (GRIN3A) ligand-binding domain; NR3A LBD differential scanning fluorimetry, Tm shift; 0% = protein alone, 100% = glycine-bound protein;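 active = melting temperature shift of at least 10% of the positive control shift, at one fixed dose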
Arr AP2 block: inhibitors of beta-arrestin/AP2 binding, primary screen, biochemical, GPCR trafficking, flow cytometry | beta-arrestin 1 C-terminal peptide binding to AP2 beta2-adaptin appendage (human) | FITC-arrestin peptide / GST-AP2 beads; AP2 beta2 appendage carries R879A mutation | inhibition, % at 10 µM | 340,000 tested, 0.31% active;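 active = inhibition above a set limit, near 3 SD of compounds lacking own fluorescence, cut at about 54% in these data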;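 note: plate controls were DMSO wells for no effect and 5 µM unlabelled arrestin peptide for full effect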
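System: GST-AP2 R879A glutathione beads; medium: PBS, Tween 20 0.05%, BSA 0.1%; reagent: fluorescein-tagged arrestin peptide at 50 nM final; schedule: pre-incubation 12 min, peptide binding 1 h, room temperature; detection: flow cytometry, FL1 (488/535 nm); read-out: inhibition as reduced fluorescein signal on beads, percent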
H9c2 protect: cardioprotection against H2O2-induced cell death, primary screen, uHTS, H9c2 cells, ATPLite luminescence. protection from H2O2 cell death, % at 20 µM. H9c2 cardiomyocytes, H2O2 injury protection, 2 h. 360,000 tested, 0.63% active;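 active = compounds giving at least 50% protection of heart cells from peroxide-induced death in the single-dose screen, raw or plate-pattern-corrected value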;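 note: 0% = DMSO wells with peroxide and 100% = DMSO wells without peroxide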
hiPSC survival: enhancers of single-cell hiPSC survival, primary screen, ATPlite luminescence | 100% = ROCK inhibitor wells, 0% = DMSO | 360,000 tested, 0.044% active | AID 602274, 2012 | survival enhancement, % at 20 µM; in the data active = survival enhancement above about 18%;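 note: cells exposed to compounds for 16 hours before the ATP read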
SENP1 inh: human SENP1 catalytic domain inhibitors, primary screen, biochemical, FRET, uHTS; recombinant SENP1 catalytic domain, CyPet-SUMO1-YPet FRET cleavage; inhibition, % at 10 µM; 360,000 tested, 0.21% active;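 active = inhibition at least 30% at 10 µM, raw YFP signal under a set limit, fluorescence ratio 0.5 to 1.5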;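 note: 0% = enzyme with DMSO and 100% = no enzyme wells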
Target sequence (Q9P0U3 419-644 limits assumed): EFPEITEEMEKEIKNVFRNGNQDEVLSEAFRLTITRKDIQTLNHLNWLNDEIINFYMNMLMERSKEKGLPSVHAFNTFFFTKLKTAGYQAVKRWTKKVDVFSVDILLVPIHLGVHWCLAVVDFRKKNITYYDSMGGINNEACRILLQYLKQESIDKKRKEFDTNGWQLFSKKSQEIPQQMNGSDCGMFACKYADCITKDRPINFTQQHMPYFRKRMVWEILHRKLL
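System: Recombinant human SENP1 catalytic domain, His6-tagged | Incubation: Enzyme reaction for 50 min at room temperature, dark | Medium: Tris pH 8 with BME, BSA, NP40 and catalase | Also added: 25 nM SUMO1 FRET substrate | Compound: 10 µM single point, 0.5% DMSO | Measured by: FRET fluorescence in CFP and YFP emission channels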
The depositor's hits bear a star. Only some compounds are listed: those with a hit (about 4% of all), similar ones and a draw of the others.

CC(=O)NCCNc1nc2cc(-c3ccc(C(=O)N4CCN(C)CC4)cc3)sc2c(=O)n1C was read as FAS TE block -3.2, H9c2 protect 3.5, hiPSC survival 2.9 and SENP1 inh -0.1.
Screening O=C(c1ccc(Sc2ccccc2)c([N+](=O)[O-])c1)N1CCOCC1 returned FAS TE block -0.8, NR3A LBD binder 16.4*, Arr AP2 block -4.1, H9c2 protect -1.5, hiPSC survival 0.5 and SENP1 inh 0.3.
For Cn1nc(OC(=O)Nc2cccc(Cl)c2)cc1C(F)(F)F the results were FAS TE block 4.3, NR3A LBD binder 14.6*, Arr AP2 block 19.0, H9c2 protect -24.7, hiPSC survival 1.7 and SENP1 inh 2.4.
`CCn1c(=S)sc2c(=O)n(-c3ccccc3)c(SCC(=O)NCc3ccco3)nc21` gave FAS TE block 17.8, NR3A LBD binder 0.9, Arr AP2 block 19.9, H9c2 protect -1.7, hiPSC survival -0.9 and SENP1 inh -1.0.
`COC(=O)c1ccc(NC(=O)Nc2ccc3c(c2)nc(C)n3C)cc1` gave FAS TE block -1.3, NR3A LBD binder 25.0*, Arr AP2 block -4.8, H9c2 protect -14.6, hiPSC survival -0.4 and SENP1 inh -1.4.
Cc1ccc(NCCN(C)C)c2c(=O)c3cc(O)ccc3sc12 was read as FAS TE block -2.4, NR3A LBD binder -1.6, Arr AP2 block -7.6, H9c2 protect -18.6, hiPSC survival -4.0 and SENP1 inh 37.2*.
For CC(=O)Nc1ccc(C(=O)N/N=C/c2cc(Br)cc(Br)c2O)cc1 the results were FAS TE block 26.8, NR3A LBD binder 19.4*, Arr AP2 block -0.5, H9c2 protect 31.9, hiPSC survival 4.2 and SENP1 inh -25.9.
`Cc1ccc2cc(C#N)c(N3CCN(C(=O)c4cccs4)CC3)nc2c1` gave FAS TE block 2.0, NR3A LBD binder -0.7, Arr AP2 block 38.3, H9c2 protect 57.7*, hiPSC survival -0.5 and SENP1 inh -93.2.
`CS(=O)(=O)C1=NSC2=NC(=O)/C(=C\c3cccn3-c3ccc(Cl)cc3)C(=N)N21` gave FAS TE block 2.3, NR3A LBD binder 18.6*, Arr AP2 block 3.8, H9c2 protect -0.7, hiPSC survival -0.3 and SENP1 inh -19.7.
`COc1cc(Nc2cccc(-c3ccccc3)n2)cc(OC)c1OC` gave FAS TE block 11.4, H9c2 protect -5.0, hiPSC survival -0.3 and SENP1 inh 1.0.
O=C(O)c1cccc(NC(=O)c2cc(S(=O)(=O)N3CCOCC3)cs2)c1 was read as FAS TE block -4.9, NR3A LBD binder -0.3, Arr AP2 block 15.3, H9c2 protect 5.7, hiPSC survival 3.7 and SENP1 inh 0.8.
Screening CC(=O)Nc1ccc(S(=O)(=O)N2CN(c3ccc(C)cc3)c3nc4ccccc4nc32)cc1 returned FAS TE block 9.5, NR3A LBD binder 16.0*, Arr AP2 block -3.7, H9c2 protect 3.6, hiPSC survival -0.3 and SENP1 inh -8.7.
Screening CC(OC(=O)C1=COCCO1)C(=O)NC1(C#N)CCCCC1 (stereo not drawn) returned FAS TE block -3.5, NR3A LBD binder 11.2*, Arr AP2 block 5.2, H9c2 protect -0.2, hiPSC survival -3.0 and SENP1 inh 0.2.
For CN(C)CCN(C(=O)c1ccc2ccccc2c1)c1nc2cc3c(cc2s1)OCCO3 the results were FAS TE block 21.8, NR3A LBD binder 12.6*, Arr AP2 block 33.4, H9c2 protect 8.2, hiPSC survival 0.6 and SENP1 inh -1.0.
`Cc1ccc(NC(=O)Nc2ccc(S(N)(=O)=O)cc2)cc1` gave FAS TE block 0.6, NR3A LBD binder 11.1*, Arr AP2 block 2.4, H9c2 protect -7.6, hiPSC survival -2.0 and SENP1 inh 0.1.
For COc1ccc(C(=O)NC(NC(=S)Nc2ccc(S(N)(=O)=O)cc2)C(Cl)(Cl)Cl)cc1 (stereo not drawn) the results were FAS TE block 11.7, NR3A LBD binder 13.1*, Arr AP2 block 1.6, H9c2 protect -0.2, hiPSC survival 2.6 and SENP1 inh 4.3.
CC1=C(C(=O)N(C(C)C)C(C)C)CC(CC(=O)NC(c2ccccc2)c2ccccc2)C(=O)N1CCC1=CCCCC1 (stereo not drawn) was read as FAS TE block 19.0, H9c2 protect -4.9, hiPSC survival 2.6 and SENP1 inh 0.6.
`C=C(CN(C)C)C(=O)c1cc(C)ccc1C` gave FAS TE block -8.3, NR3A LBD binder 11.2*, Arr AP2 block -4.7, H9c2 protect -18.0, hiPSC survival -0.5 and SENP1 inh 2.6.
c1cc2[nH]snc2c2nc(C3CC3)nc12 was read as FAS TE block -6.9, NR3A LBD binder 0.3, Arr AP2 block 23.7, H9c2 protect 85.9*, hiPSC survival 0.1 and SENP1 inh 4.1.
`O=c1c(O)c(-c2ccc(O)c(O)c2)oc2cc(O)ccc12` gave FAS TE block 10.6, NR3A LBD binder 8.4, Arr AP2 block 1.4, H9c2 protect 37.8, hiPSC survival -3.6 and SENP1 inh -22.8.
Screening COc1ccc(C(C)(O)c2nc(-c3ccncc3)cs2)cc1 (stereo not drawn) returned FAS TE block -6.2, H9c2 protect -21.7, hiPSC survival 1.4 and SENP1 inh -0.3.
Fc1ccc2[nH]c3c(c2c1)CN(C(=S)NCc1ccccc1)CC3 was read as FAS TE block 29.7, NR3A LBD binder 29.1*, Arr AP2 block 31.0, H9c2 protect -1.1, hiPSC survival 0.9 and SENP1 inh -37.6.
Screening O=C(COc1ccccc1)Nc1nc(-c2ccncc2)cs1 returned FAS TE block 4.6, NR3A LBD binder 4.6, Arr AP2 block -0.6, H9c2 protect -1.7, hiPSC survival 34.3* and SENP1 inh -6.8.
`O=C(c1ccco1)N1CCN(c2ncnc3scc(-c4ccc(Cl)cc4)c23)CC1` gave FAS TE block 11.9, H9c2 protect -0.3, hiPSC survival 3.2 and SENP1 inh -2.3.
`OCC[C@@H]1C[C@H](O)[C@@H](O)[C@@]2(OCc3cc(C(F)(F)F)ccc32)O1` gave FAS TE block -4.1, H9c2 protect 0.9, hiPSC survival 8.2 and SENP1 inh -0.1.
COc1ccc(NC(=O)C2(C)CCN2CC2CCCCC2)cc1OC (stereo not drawn) was read as FAS TE block 2.5, H9c2 protect 4.6, hiPSC survival 3.7 and SENP1 inh 1.2.
O=C(Nc1ccc(S(=O)(=O)Nc2ncccn2)cc1)C12CC3CC(CC(Cl)(C3)C1)C2 was read as FAS TE block -6.2, NR3A LBD binder -10.1, Arr AP2 block 2.8, H9c2 protect -7.4, hiPSC survival -0.7 and SENP1 inh -20.7.

High-throughput results deposited in PubChem BioAssay by several laboratories.
